# Data from ChEMBL document CHEMBL4819012, “Discovery of novel 2-aryl-3-sulfonamido-pyridines (HoAns) as microtubule polymerization inhibitors with potent antitumor activities” (Eur J Med Chem, 2021).
# Calls of active or inactive are those of the source. The calls are words filed in the database; no cut-off is given here.
# Tests used:
# [1] = tested on: RKO; experiment: Antiproliferative activity against human RKO cells assessed as cell viability measured after 72 hrs by MTS method; format: functional, cell-based
# Method in brief: (§1)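 Log-phase cells plated at 5×10^3–6×10^3 per well for 24 h, then given graded compound concentrations in fresh medium for 72 h, five replicate wells. Medium replaced with medium containing 10% MTS, 30 min or more at 37 °C in dark; OD 490 nm read. IC50 by nonlinear regression; mean ± SD of at least three experiments.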
# [2] = tested on: PANC-1; experiment: Antiproliferative activity against human PANC-1 cells assessed as cell viability measured after 72 hrs by MTS method; format: functional, cell-based; details: PANC-1, 72 h; method in brief: as §1
# [3] = tested on: MCF7; experiment: Antiproliferative activity against human MCF7 cells assessed as cell viability at 10 uM measured after 72 hrs by MTS method; format: functional; details: read-out: Activity
# Method in brief: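 Single-concentration screen at 10 µM for 72 h. Log-phase cells plated at 5×10^3–6×10^3 per well for 24 h before dosing, five replicate wells. Viability measured by MTS: 10% MTS in fresh medium, 30 min or more at 37 °C in dark, absorbance 490 nm.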
# [4] = Antiproliferative activity against human HCCLM3 cells assessed as cell viability measured after 72 hrs by MTS method; format: functional, cell-based; details: HCCLM3, 72 h; method in brief: as §1
# [5] = tested on: BT-474; experiment: Antiproliferative activity against human BT-474 cells assessed as cell viability measured after 72 hrs by MTS method; format: functional, cell-based; details: BT-474, 72 h; method in brief: as §1
# [6] = tested on: SW480; experiment: Antiproliferative activity against human SW480 cells assessed as cell viability measured after 72 hrs by MTS method; format: functional, cell-based; details: SW480, 72 h; method in brief: as §1
# [7] = tested on: PLC-PRF-5; experiment: Antiproliferative activity against human PLC-PRF-5 cells assessed as cell viability measured after 72 hrs by MTS method; format: functional, cell-based; details: PLC-PRF-5, 72 h; method in brief: as §1
# [8] = tested on: A549; experiment: Antiproliferative activity against human A549 cells assessed as cell viability measured after 72 hrs by MTS method; format: functional, cell-based; details: A549, 72 h; method in brief: as §1
# [9] = tested on: SW-620; experiment: Antiproliferative activity against human SW-620 cells assessed as cell viability measured after 72 hrs by MTS method; format: functional, cell-based; details: SW-620, 72 h; method in brief: as §1
# [10] = tested on: SK-BR-3; experiment: Antiproliferative activity against human SK-BR-3 cells assessed as cell viability measured after 72 hrs by MTS method; format: functional, cell-based; details: SK-BR-3, 72 h; method in brief: as §1
# [11] = tested on: NCI-H460; experiment: Antiproliferative activity against human NCI-H460 cells assessed as cell viability measured after 72 hrs by MTS method; format: functional, cell-based; details: NCI-H460, 72 h; method in brief: as §1
# [12] = target: T1, Tubulin (Homo sapiens) (UniProt P68371+Q9H4B7+P0DPH7+P68366+Q13509+Q71U36+P04350+Q3ZCM7+P07437+P68363+Q9BQE3+Q6PEY2+Q13885+Q9BVA1+Q9BUF5); experiment: Inhibition of tubulin polymerization in human RKO cells assessed as fragmentation of microtubule at 1 uM measured 24 hrs by DAPI staining based immunoflourescence assay; format: cell-based
# Method in brief: (§2)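 RKO cells on coverslips (2.5×10^5 per well) incubated overnight, then treated for 24 h at 0.5 or 1 μM, DMSO, or 1 μM comparators. Fixed in cold methanol 10 min, permeabilized with 0.25% Triton X-100, blocked in 1% BSA at 4 °C overnight. Stained with anti-β-tubulin (1:100, 2 h RT) and Alexa Fluor 594 secondary (1:500, 1 h), nuclei with DAPI; imaged by fluorescence microscopy.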
# [13] = target: T1, Tubulin (Homo sapiens); experiment: Inhibition of tubulin polymerization in human RKO cells assessed as morphology changed to fusiform at 1 uM measured 24 hrs by DAPI staining based immunoflourescence assay; format: cell-based; details: in the assay text read “changed to round from fusiform” for “changed to fusiform”; method in brief: as §2
# [14] = organism: Sus scrofa; experiment: Inhibition of pig tubulin polymerization at 10 uM measured every minute for 60 mins by microplate reader method
# Method in brief: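 Kit assay with porcine tubulin (>97% pure) at 4 mg/mL in PIPES 80 mM, MgCl2 2 mM, EGTA 0.5 mM, pH 6.9, with GTP. Compound at 10 μM final (from 100 μM working solution) preincubated 5 min at 37 °C in a prewarmed plate before cold tubulin mix is added. A340 read every minute for 60 min at 37 °C.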
smiles,measurement,setting,value
Cc1ccc(S(=O)(=O)Nc2cccnc2-c2ccc(C#N)c(F)c2)cc1,IC50,[1],9.21 µM
same,IC50,[2],> 10 µM
same,viability at 10 µM,[3],> 70%
same,IC50,[4],> 10 µM
COc1ccc(S(=O)(=O)N(c2cccnc2-c2cccc(OC)c2OC)S(=O)(=O)c2ccc(OC)cc2)cc1,viability at 10 µM,[3],> 70%
COc1ccc(S(=O)(=O)Nc2cccnc2-c2cccc(O)c2)cc1,viability at 10 µM,[3],> 70%
COc1ccc(S(=O)(=O)Nc2cccnc2-c2ccccc2OC)cc1,viability at 10 µM,[3],> 70%
COc1ccc(S(=O)(=O)Nc2cccnc2-c2ccnnc2)cc1,viability at 10 µM,[3],> 70%
N#Cc1ccc(-c2ncccc2NS(=O)(=O)c2ccc(Cl)cc2)cc1F,IC50,[1],> 10 µM
same,IC50,[2],> 10 µM
same,viability at 10 µM,[3],> 70%
same,IC50,[4],> 10 µM
COc1ccc(S(=O)(=O)Nc2cccnc2-c2cccc(C#N)c2)cc1,viability at 10 µM,[3],> 70%
N#Cc1ccc(-c2ncccc2NS(=O)(=O)c2ccc(C(F)(F)F)cc2)cc1F,IC50,[1],> 10 µM
same,IC50,[2],> 10 µM
same,IC50,[4],> 10 µM
COc1ccc(S(=O)(=O)N(c2cccnc2-c2ccc(OC)cc2OC)S(=O)(=O)c2ccc(OC)cc2)cc1,viability at 10 µM,[3],> 70%
COc1ccc(S(=O)(=O)Nc2cccnc2-c2cccc(N)c2)cc1,viability at 10 µM,[3],> 70%
COc1ccc(S(=O)(=O)Nc2cccnc2-c2ccc(C#N)cc2)cc1,IC50,[1],0.259 µM
same,IC50,[2],1.09 µM
same,IC50,[5],1.34 µM
same,IC50,[6],0.204 µM
same,IC50,[7],0.816 µM
same,IC50,[8],2.46 µM
same,IC50,[9],0.607 µM
same,IC50,[10],0.746 µM
same,IC50,[11],1.5 µM
same,IC50,[4],0.747 µM
N#Cc1ccc(-c2ncccc2NS(=O)(=O)c2ccc(OC(F)(F)F)cc2)cc1F,IC50,[1],> 10 µM
same,IC50,[2],> 10 µM
same,IC50,[4],> 10 µM
COc1ccc(S(=O)(=O)Nc2cccnc2-c2ccccc2)cc1,IC50,[1],4.32 µM
same,IC50,[2],> 10 µM
same,IC50,[5],> 10 µM
same,IC50,[6],> 10 µM
same,IC50,[7],> 10 µM
same,IC50,[8],> 10 µM
same,IC50,[9],7.89 µM
same,IC50,[10],> 10 µM
same,IC50,[11],> 10 µM
same,IC50,[4],> 10 µM
CC(=O)O[C@H]1C(=O)[C@@]2(C)[C@H]([C@H](OC(=O)c3ccccc3)[C@]3(O)C[C@H](OC(=O)[C@H](O)[C@@H](NC(=O)c4ccccc4)c4ccccc4)C(C)=C1C3(C)C)[C@]1(OC(C)=O)CO[C@@H]1C[C@@H]2O,inhibition,[12],inactive
same,inhibition,[13],inactive
same,inhibition,[14],inactive
COc1ccc(S(=O)(=O)Nc2cccnc2-c2ccc([N+](=O)[O-])cc2)cc1,IC50,[1],1.4 µM
same,IC50,[2],7.19 µM
same,IC50,[5],> 10 µM
same,IC50,[6],3.85 µM
same,IC50,[7],5.3 µM
same,IC50,[8],> 10 µM
same,IC50,[9],3.62 µM
same,IC50,[10],6.31 µM
same,IC50,[11],> 10 µM
same,IC50,[4],7.6 µM
COc1ccc(S(=O)(=O)Nc2cccnc2-c2cccnc2)cc1,viability at 10 µM,[3],> 70%
N#Cc1ccc(-c2ncccc2NS(=O)(=O)c2ccc3ccccc3c2)cc1F,IC50,[1],2.92 µM
same,IC50,[2],10 µM
same,IC50,[4],8.87 µM
COc1ccc(S(=O)(=O)Nc2cccnc2-c2cccc3c2oc2ccccc23)cc1,viability at 10 µM,[3],> 70%
COc1ccc(S(=O)(=O)Nc2cccnc2-c2cc(OC)cc(OC)c2)cc1,viability at 10 µM,[3],> 70%
COc1ccc(S(=O)(=O)Nc2cccnc2-c2ccccc2O)cc1,viability at 10 µM,[3],> 70%
COc1ccc(S(=O)(=O)N(c2cccnc2-c2ccc3c(c2)OCO3)S(=O)(=O)c2ccc(OC)cc2)cc1,viability at 10 µM,[3],> 70%
COc1ccc(S(=O)(=O)Nc2cccnc2-c2cc(OC)c(OC)c(OC)c2)cc1,viability at 10 µM,[3],> 70%
COc1ccc(S(=O)(=O)Nc2cccnc2-c2ccc(OCc3ccccc3)cc2)cc1,viability at 10 µM,[3],> 70%
COc1ccc(S(=O)(=O)Nc2cccnc2-c2ccc3c(c2)OCO3)cc1,viability at 10 µM,[3],> 70%
N#Cc1ccc(-c2ncccc2NS(=O)(=O)c2ccc(Br)cc2)cc1F,IC50,[1],> 10 µM
same,IC50,[2],> 10 µM
same,viability at 10 µM,[3],> 70%
same,IC50,[4],> 10 µM
COc1ccc(S(=O)(=O)N(c2cccnc2-c2cc(OC)ccc2OC)S(=O)(=O)c2ccc(OC)cc2)cc1,viability at 10 µM,[3],> 70%
COc1ccc(-c2ncccc2NS(=O)(=O)c2ccc(OC)cc2)cc1,viability at 10 µM,[3],> 70%
COc1ccc(S(=O)(=O)Nc2cccnc2-c2ccc(OC)cc2OC)cc1,viability at 10 µM,[3],> 70%
COc1ccc(S(=O)(=O)Nc2cccnc2-c2ccc(C(F)(F)F)cc2)cc1,IC50,[1],4.05 µM
same,IC50,[2],> 10 µM
same,IC50,[5],> 10 µM
same,IC50,[6],9.21 µM
same,IC50,[7],> 10 µM
same,IC50,[8],> 10 µM
same,IC50,[9],6.82 µM
same,IC50,[10],> 10 µM
same,IC50,[11],> 10 µM
same,IC50,[4],> 10 µM
COc1ccc(S(=O)(=O)Nc2cccnc2-c2ccncc2)cc1,viability at 10 µM,[3],> 70%
COc1ccc(S(=O)(=O)Nc2cccnc2-c2cc(OC)ccc2OC)cc1,viability at 10 µM,[3],> 70%
COc1ccc(S(=O)(=O)Nc2cccnc2-c2ccc(O)cc2)cc1,viability at 10 µM,[3],> 70%
N#Cc1ccc(-c2ncccc2NS(=O)(=O)c2ccccc2)cc1F,IC50,[1],> 10 µM
same,IC50,[2],> 10 µM
same,IC50,[4],> 10 µM
COc1ccc(S(=O)(=O)Nc2cccnc2-c2cccc(OC)c2)cc1,viability at 10 µM,[3],> 70%
C=CCc1ccc(O)c(-c2ccc(O)c(CC=C)c2)c1 [HONOKIOL],viability at 10 µM,[3],> 70%
COc1ccc(S(=O)(=O)Nc2cccnc2-c2c(OC)cccc2OC)cc1,viability at 10 µM,[3],> 70%
COc1ccc(S(=O)(=O)Nc2cccnc2-c2cccc(OC)c2OC)cc1,viability at 10 µM,[3],> 70%
COc1ccc(S(=O)(=O)Nc2cccnc2-c2ccc(N)cc2)cc1,viability at 10 µM,[3],> 70%
COc1ccc(S(=O)(=O)Nc2cccnc2-c2cccc([N+](=O)[O-])c2)cc1,viability at 10 µM,[3],> 70%
COc1ccc(S(=O)(=O)Nc2cccnc2-c2ccc(C#N)c(F)c2)cc1OC,IC50,[1],> 10 µM
same,IC50,[2],> 10 µM
same,IC50,[4],> 10 µM
COc1ccc(S(=O)(=O)Nc2cccnc2-c2ccc(OC)c(OC)c2)cc1,viability at 10 µM,[3],> 70%
